Assay results of several laboratories.
Genome polyprotein protease: Genome polyprotein, protease (ZIKV, UniProt A0A024B7W1)

CC(C)C[C@H](NC(=O)[C@H]1O[C@@H]1C(=O)O)C(=O)NCCCCN=C(N)N — IC50 (Cathepsin B (CTSB, Homo sapiens, UniProt P07858); enzyme activity; inhibitor): 0.004 µM
CC(=O)c1cc(O)c2ccccc2c1O — IC50 (Genome polyprotein, methyltransferase (ZIKV, UniProt A0A024B7W1); enzyme activity; inhibitor; TR-FRET): 12.9 µM
COc1cc(C(=O)N2CC[C@@H](O)[C@@H](N)C2)cc2nc(-c3cc4ccccc4n3CC3CC3)n(C)c12 — IC50 (Sodium channel protein type 5 subunit alpha (SCN5A, Homo sapiens, UniProt Q14524); ion current; inhibitor): 39.8 µM
C[C@H](N)Cn1ncc2ccc3c(c21)CCCO3 — IC50 (Alpha-1A adrenergic receptor (Adra1a, Rattus norvegicus, UniProt P43140); ligand displacement; radioligand): 100 µM
CC(C)N(C)[C@@H]1CC[C@H](N2CC[C@H](NC(=O)c3cccc(C(F)(F)F)c3)C2=O)[C@H](CS(=O)(=O)C(C)C)C1 — IC50 (C-C chemokine receptor type 2 (CCR2, Homo sapiens, UniProt P41597); cell-free assay): 0.0003 µM
CC(C)C[C@H]1C(=O)N2CCC[C@H]2[C@]2(O)O[C@](NC(=O)[C@@H]3C=C4c5cccc6[nH]c(Br)c(c56)C[C@H]4N(C)C3)(C(C)C)C(=O)N12 — IC50 (5-hydroxytryptamine receptor 7 (HTR7, Homo sapiens, UniProt P34969); ligand displacement; radioligand): 0.152 µM
Cc1ccc(-c2ncn(-c3ccc(Nc4nccc(-c5cccc(N6CCOCC6)c5)n4)cc3)n2)cn1 — IC50 (Mitogen-activated protein kinase 10 (MAPK10, Homo sapiens, UniProt P53779); enzyme activity; inhibitor): 0.159 µM
COc1cc(NC(=O)C(=O)[C@H](CC(C)C)NC(=O)[C@H](CC(C)C)NC(=O)[C@H](CC(C)C)NC(=O)OCc2ccccc2)cc(OC)c1 — IC50 (Proteasome component C5/PSMB5, chymotrypsin-like site (Homo sapiens, UniProt P20618+P28074); enzyme activity in cells; inhibitor): 0.0251 µM
COc1c(-c2ccccc2)oc2c(ccc3occc32)c1=O — IC50 (Cyclin-dependent kinase 2, with cyclin E1 (CDK2, Homo sapiens, UniProt P24941); enzyme activity; inhibitor; ADP detection): > 10 µM
COc1cc2oc(-c3ccc(O)c(O)c3)cc(=O)c2c(O)c1O — IC50 (Genome polyprotein protease; enzyme activity; inhibitor; pH 8.5): 5 µM
O=c1c(O)c(-c2cc(O)c(O)c(O)c2)oc2cc(O)cc(O)c12 — IC50 (Genome polyprotein protease; enzyme activity; inhibitor; FRET; pH 7): 22 µM
COc1ncccc1NS(=O)(=O)c1ccc(S(=O)(=O)F)c2c1CCNC2 — IC50 (RALB (Homo sapiens, UniProt P11234, Y82F); cell-free assay; inhibitor; fluorescence): > 100 µM
N=C1CCCN1Cc1[nH]c(=O)[nH]c(=O)c1F — IC50 (Thymidine phosphorylase (Homo sapiens, UniProt P19971); enzyme activity; inhibitor): 0.009 µM
CCCCCCCCCCCCCCCCOC[C@H](COP(=O)([O-])OCC[N+](C)(C)C)OC(C)=O — IC50 (Platelet-activating factor receptor (PTAFR, Homo sapiens, UniProt P25105); ligand displacement; radioligand): 0.00027 µM
